Sampled rows, rich in hits. Any-hit rate of the full collection: about 0.72%.
mIAP block – mouse IAP inhibition; 330,000 tested, 0.2% active; purified mouse IAP, CDP-Star luminescence, 30 min; inhibition, % at 10 µM; AID 2806;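 active = inhibition of at least 40% at 10 µM in the primary screen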
bIAP act – intestinal alkaline phosphatase (bovine) activation | 200,000 tested, 0.17% active | activation factor at 20 µM | purified bovine IAP, CDP-star luminescence, 30 min; hits give high values; fold of DMSO-control signal, blank-subtracted;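 active = activation factor of 2 or more at 20 µM, a signal rise over negative controls twice the positive control's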
mIAP activ – increases mouse intestinal alkaline phosphatase activity. muIAP, CDP-Star luminescence, 30 min; hits give high values; 1 = vehicle-only enzyme signal, 0 = enzyme-free wells. activation factor at 10 µM. 330,000 tested, 0.24% active;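 active = activation factor of at least 2 at 20 µM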
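System: mouse IAP enzyme. Reagent: CDP-Star chemiluminescent phosphatase substrate. Benchmarks: DMSO wells, no-enzyme wells. Times: 30 min enzyme-substrate-compound incubation at room temperature. Detection: luminescence from enzymatic CDP-Star hydrolysis. Doses: test compounds delivered from DMSO solution.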
hIAP block – human IAP inhibition; P09923; purified IAP, CDP-Star luminescence, 30 min; inhibition, % at 10 µM; 330,000 tested, 0.12% active; AID 2544;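 active = inhibition reaching a set limit with compound at 10 µM in the primary screen, cut at about 35% in these data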
Target sequence (P09923 whole entry, looked up): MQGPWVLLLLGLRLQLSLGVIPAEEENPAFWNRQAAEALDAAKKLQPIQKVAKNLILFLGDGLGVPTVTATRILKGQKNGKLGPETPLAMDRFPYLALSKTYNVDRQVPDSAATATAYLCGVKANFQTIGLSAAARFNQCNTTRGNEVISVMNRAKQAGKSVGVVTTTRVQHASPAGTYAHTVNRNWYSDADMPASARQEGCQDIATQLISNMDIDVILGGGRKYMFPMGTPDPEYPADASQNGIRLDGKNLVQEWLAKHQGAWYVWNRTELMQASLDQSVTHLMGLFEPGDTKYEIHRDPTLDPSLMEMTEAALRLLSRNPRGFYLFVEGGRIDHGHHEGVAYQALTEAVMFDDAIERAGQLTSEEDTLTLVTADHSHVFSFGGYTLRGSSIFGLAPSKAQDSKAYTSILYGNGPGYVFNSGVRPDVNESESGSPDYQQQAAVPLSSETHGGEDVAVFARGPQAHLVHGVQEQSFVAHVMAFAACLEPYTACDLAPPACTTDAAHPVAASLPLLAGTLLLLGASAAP
hIAP act – increases human intestinal alkaline phosphatase activity; 330,000 tested, 0.16% active; activation factor at 10 µM; P09923; AID 2524; purified human IAP, CDP-Star luminescence, 30 min; hits give high values; 1 = vehicle-only enzyme, 0 = enzyme-free background;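 active = activation factor of the enzyme at least 2-fold when tested at 20 µM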
bIAP inhibitor – intestinal alkaline phosphatase (bovine) inhibition. 190,000 tested, under 10 active. inhibition, % at 20 µM. purified bovine IAP, CDP-star luminescence, 30 min;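 active = over 50% inhibition of intestinal alkaline phosphatase at 20 µM in the single-dose screen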
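Incubation: 30 min reaction at room temperature / Material: purified bovine intestinal alkaline phosphatase (IAP) enzyme / Input: enzyme at 1/65,000,000 dilution / Dosing: 20 µM single dose / Signal: CDP-star luminescence signal / Reagent: CDP-star chemiluminescent phosphatase substrate, 30 µM final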
hIAP act conf – human IAP activation confirmation; 880 tested, 10% active; shares compounds with hIAP act; activation (%Activity, negative = activation), % at 8.3 µM; purified IAP, CDP-Star luminescence, 30 min; hits give low values;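 active = at least twofold enzyme activation in any of six single-dose repeats, which the averaged readout prints as negative percent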
A number is an active result; - = inactive; . = no result given.

SMILES	mIAP block	bIAP act	mIAP activ	hIAP block	hIAP act	bIAP inhibitor	hIAP act conf
CCOCCCNC(=O)CCC(=O)NNc1nc2ccccc2c2nc(C)nn12	-	-	-	-	3.1	-	-
Cn1cccc1/C=C1\SC(=S)N(NC(=O)c2ccccc2O)C1=O	-	.	-	-	-	.	.
CN(C)c1ccc(CN(Cc2ccco2)C(=O)c2ccco2)cc1	-	.	-	-	-	.	.
CCNc1nc(NCC)nc(Oc2ccc(OCc3ccccc3)nn2)n1	-	-	-	-	-	-	.
CC(C)N1CC(C(=O)Nc2ccccc2)CC1=O (stereo not given)	-	-	-	-	-	-	.
Cc1ccc(C(C)NC(=S)NC2CCCCC2)cc1C (stereo not given)	-	.	-	-	-	.	.
CN1CCN(c2cc(N3CCN(C(=O)c4ccco4)CC3)c3c4c(onc24)-c2ccccc2C3=O)CC1	-	.	-	42	-	.	-
COc1ccc(CCNC(=O)c2cc(-c3cc(Cl)ccc3O)n[nH]2)cc1OC	-	.	-	-	2.3	.	-
Cc1ccccc1NS(=O)(=O)c1c(C(=O)N2CCCCCC2)c(C)n(C)c1C	-	.	-	-	-	.	.
Nc1ccccc1-c1n[nH]c(=S)s1	.	-	.	.	.	-	.
O=C(C1CCN(S(=O)(=O)c2ccccc2)CC1)N1CCOCC1	-	-	-	40	-	-	-
CCOC(=O)c1ccc(NC(=O)NCc2ccccc2)cc1	-	-	-	-	-	-	.
CCCCOc1ccc(C2C(C(=O)c3ccc(C)o3)=C(O)C(=O)N2CC2CCCO2)cc1 (stereo not given)	-	-	-	-	-	-	.
O=C1/C(=C\c2ccc(O)cc2)SC(=S)N1Cc1ccccc1	-	.	-	37	-	.	-
COCc1cc(=O)[nH]c(Nc2nc3ccc(C)cc3o2)n1	-	-	-	-	2.1	-	-
Cc1ccc(NC(=O)c2[nH]cnc2C(=O)NN)cc1	-	-	-	-	2.1	-	-
COC(=O)c1ccc(N/C(C)=C/C(=O)c2ccc(C)o2)cc1	-	-	-	36	-	-	-
O=C(CN1CCN(c2ccccc2O)CC1)NCCCc1ccccc1	-	-	-	-	-	-	.
COc1ccc(-n2nc3ccc(NS(C)(=O)=O)cc3n2)cc1Cl	-	-	-	37.5	-	-	-
COc1ccc(NC(=O)CCOc2ccccc2C)cc1S(=O)(=O)N1CCCCC1	-	.	-	-	-	.	.
CCNc1nc(NCC)nc(-n2nc(C)cc2C)n1	-	-	-	41	-	-	-
C#CCOCCOCCOCCNc1nc(N2CCN(C(=O)C(Cc3cc4ccccc4[nH]3)n3cc(C(N)C(C)CC)nn3)CC2)nc(N2CCN(C(=O)C(Cc3cc4ccccc4[nH]3)n3cc(C(N)C(C)CC)nn3)CC2)n1 (stereo not given)	-	3.9	-	-	-	-	.
COC(=O)N=Nc1c(O)[nH]c2ccc(Br)cc12	-	.	-	44	-	.	-
COc1cc(/C=N\NS(=O)(=O)c2ccccc2)cc(OC)c1OC	-	.	-	37	-	.	-
C/C(=N\N(Cc1ccccc1)c1ccccc1)c1ccncc1	-	-	-	39	-	-	-
SMILES	mIAP block	bIAP act	mIAP activ	hIAP block	hIAP act	bIAP inhibitor	hIAP act conf
COc1cc(/C=C2\SC(=S)N(N(C)c3ccccc3)C2=O)ccc1O	-	.	-	41	-	.	-
COc1ccc(OC)c(NC(=O)CSCc2cnn(-c3ccccc3)c2-n2cccc2)c1	-	-	-	-	-	-	.
O=C(NCc1ccc2c(c1)OCO2)c1cc(-c2cc(Cl)ccc2O)n[nH]1	-	.	-	-	2.1	.	-
CCOC(Cn1ccc(=O)[nH]c1=O)OCC	-	.	-	-	-	.	.
CCc1c(C)sc(NC(=O)Cn2nc(C(F)(F)F)c3c2CCCC3)c1C#N	-	-	-	-	-	-	.
C[C@@H](NC(=O)c1[nH]cnc1C(=O)Nc1nccs1)c1ccccc1	-	.	-	-	2.2	.	-
COc1ccc(-c2cc(C(=O)NNC(=O)c3csc(N4CCOCC4)n3)c3ccccc3n2)cc1OC	-	.	-	-	2.4	.	-
Cc1nn2c(C(F)(F)F)cc(-c3ccc(Cl)cc3)nc2c1C(=O)N1CCOCC1	-	-	-	-	2.8	-	-
COc1ccc(NC(=S)NCCC(c2ccccc2)c2ccccc2)c(OC)c1	-	-	-	-	-	-	.
CN(C(=O)CO/N=C/c1ccc(OC(F)F)cc1)C1CCS(=O)(=O)C1 (stereo not given)	-	-	-	-	-	-	.

Screens (PubChem)
